Results reported in ChEMBL document CHEMBL1126705, “16 beta-([18F]fluoro)estrogens: systematic investigation of a new series of fluorine-18-labeled estrogens as potential imaging agents for estrogen-receptor-positive breast tumors” (J Med Chem, 1993).

Columns and labels:
Rattus norvegicus [1] = test: Tested in vivo for the biodistribution in rat kidney at 1 hour after intravenous dose of 100 microCi of drug in 10%ethanol saline; type: ADME, organism-based
Procedure, shortened: (§1)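 Ether-anesthetized 25-day-old female Sprague-Dawley rats (~40–53 g) got the [18F] tracer in 10% ethanol saline via femoral vein. Rats were decapitated at 1 or 3 h, and blood and organs were weighed and gamma-counted. Values are % injected dose/g as mean ± SD, n = 5 per time point.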

Rattus norvegicus [2] = test: Tested in vivo for the biodistribution in rat liver after 3 hours following an intravenous dose of 100 microCi of drug in 10%ethanol saline; type: ADME, organism-based
Procedure, shortened: (§2)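 Immature (25-day-old) female Sprague-Dawley rats, ether-anesthetized, given the fluorine-18-labeled estrogen by femoral vein injection in 10% ethanol saline. […] Other groups were killed by decapitation at 1 or 3 h. Blood and organs were weighed and gamma-counted. Data are % injected dose/g, mean ± SD, typically n = 5 per group.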

Rattus norvegicus [3] = test: Tested in vivo for the biodistribution in rat uterus/muscle at 1 hour after intravenous dose of 100 microCi of the drug and 15 ug of estradiol; type: ADME, organism-based, Muscle tissue
Procedure, shortened: (§3)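 Female Sprague-Dawley rats, 25 days old (~40–53 g), ether-anesthetized, given the 18F-labeled estrogen iv via femoral vein in 10% ethanol saline. […] Others were sacrificed by decapitation at 1 or 3 h. Blood and organs were excised, weighed and gamma counted as % injected dose/g, mean ± SD, typically n = 5 (4–6).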

Rattus norvegicus [4] = test: Tested in vivo for the biodistribution in blood of female rat at 1 hour after intravenous dose of 100 microCi of the drug and 15 u g of estradiol; type: ADME, organism-based
Rattus norvegicus [5] = test: Tested in vivo for the biodistribution in rat uterus/muscle at 1 hour after intravenous dose of 100 microCi of drug in 10%ethanol saline; type: ADME, organism-based, Muscle tissue; procedure, shortened: as §3
Rattus norvegicus [6] = test: Tested in vivo for the biodistribution in rat bone at 1 hour after intravenous dose of 100 microCi of the drug and 15 ug of estradiol; type: ADME, organism-based, Bone element
Rattus norvegicus [7] = test: Tested in vivo for the biodistribution in rat fat after 3 hours following an intravenous dose of 100 microCi of drug in 10%ethanol saline; type: ADME, organism-based, Adipose tissue; procedure, shortened: as §1
Rattus norvegicus [8] = test: Tested in vivo for the biodistribution in rat uterus/blood after 3 hours following an intravenous dose of 100 microCi of drug in 10%ethanol saline; type: ADME, organism-based; procedure, shortened: as §3
Rattus norvegicus [9] = test: Tested in vivo for the biodistribution in rat fat at 1 hour after intravenous dose of 100 microCi of drug in 10%ethanol saline; type: ADME, organism-based, Adipose tissue; procedure, shortened: as §1
[10] = Partition coefficient (logP); type: physicochemical; conditions: octanol/water
Procedure, shortened: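 Octanol/water log P estimated from log k'w measured by reversed-phase HPLC (Minick method) on a C8 silica column.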

Rattus norvegicus [11] = test: Tested in vivo for the biodistribution in rat muscle after 3 hours following an intravenous dose of 100 microCi of drug in 10%ethanol saline; type: ADME, organism-based, Muscle tissue; procedure, shortened: as §2
Rattus norvegicus [12] = test: Tested in vivo for the biodistribution in rat kidney after 3 hours following an intravenous dose of 100 microCi of drug in 10%ethanol saline; type: ADME, organism-based; procedure, shortened: as §1
Rattus norvegicus [13] = test: Tested in vivo for the biodistribution in rat muscle at 1 hour after intravenous dose of 100 microCi of the drug and 15 ug of estradiol; type: ADME, organism-based, Muscle tissue; procedure, shortened: as §2
[14] = target: T1, Estrogen receptor (Rattus norvegicus) (UniProt P06211+Q62986)
Rattus norvegicus [15] = test: Tested in vivo for the biodistribution in rat uterus at 1 hour after intravenous dose of 100 microCi of drug in 10%ethanol saline; type: ADME, organism-based; procedure, shortened: as §2
[16] = target: T2, Sex hormone-binding globulin (Homo sapiens) (UniProt P04278); test: Relative binding affinity against sex steroid binding protein (SBP)
T2 sequence (whole entry): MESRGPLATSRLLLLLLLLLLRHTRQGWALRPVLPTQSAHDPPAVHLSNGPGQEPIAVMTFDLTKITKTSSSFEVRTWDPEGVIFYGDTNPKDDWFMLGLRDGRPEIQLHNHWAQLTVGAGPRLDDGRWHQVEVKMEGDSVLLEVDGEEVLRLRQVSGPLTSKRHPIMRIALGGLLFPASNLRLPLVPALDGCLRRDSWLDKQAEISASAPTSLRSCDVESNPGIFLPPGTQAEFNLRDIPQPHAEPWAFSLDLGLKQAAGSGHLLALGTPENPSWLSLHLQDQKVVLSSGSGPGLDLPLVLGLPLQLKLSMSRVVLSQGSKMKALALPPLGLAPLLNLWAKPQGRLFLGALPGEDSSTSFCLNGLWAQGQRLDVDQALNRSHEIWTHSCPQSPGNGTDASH

[17] = target: T1, Estrogen receptor (Rattus norvegicus); remark: listed apart in the source
Rattus norvegicus [18] = test: Tested in vivo for the biodistribution in rat muscle at 1 hour after intravenous dose of 100 microCi of drug in 10%ethanol saline; type: ADME, organism-based, Muscle tissue; procedure, shortened: as §2
Rattus norvegicus [19] = test: Tested in vivo for the biodistribution in blood of female rat at 1 hour after intravenous dose of 100 microCi of drug in 10%ethanol saline; type: ADME, organism-based; procedure, shortened: as §1
Rattus norvegicus [20] = test: Tested in vivo for the biodistribution in rat bone after 3 hours following an intravenous dose of 100 microCi of drug in 10%ethanol saline; type: ADME, organism-based, Bone element; procedure, shortened: as §1
Rattus norvegicus [21] = test: Tested in vivo for the biodistribution in rat uterus after 3 hours following an intravenous dose of 100 microCi of drug in 10%ethanol saline; type: ADME, organism-based; procedure, shortened: as §2
Rattus norvegicus [22] = test: Tested in vivo for the biodistribution in rat ovaries at 1 hour after intravenous dose of 100 microCi of drug in 10%ethanol saline; type: ADME, organism-based, Female gonad; procedure, shortened: as §2
Rattus norvegicus [23] = test: Tested in vivo for the biodistribution in rat liver at 1 hour after intravenous dose of 100 microCi of the drug and 15 u g of estradiol; type: ADME, organism-based; procedure, shortened: as §2
Rattus norvegicus [24] = test: Tested in vivo for the biodistribution in rat fat at 1 hour after intravenous dose of 100 microCi of the drug and 15 ug of estradiol; type: ADME, organism-based, Adipose tissue
Rattus norvegicus [25] = test: Tested in vivo for the biodistribution in rat uterus/muscle after 3 hours following an intravenous dose of 100 microCi of drug in 10%ethanol saline; type: ADME, organism-based, Muscle tissue; procedure, shortened: as §3
Rattus norvegicus [26] = test: Tested in vivo for the biodistribution in rat kidney at 1 hour after intravenous dose of 100 microCi of the drug and 15 u g of estradiol; type: ADME, organism-based
Rattus norvegicus [27] = test: Tested in vivo for the biodistribution in rat uterus/blood at 1 hour after intravenous dose of 100 microCi of drug in 10%ethanol saline; type: ADME, organism-based; procedure, shortened: as §3
Rattus norvegicus [28] = test: Tested in vivo for the biodistribution in rat uterus at 1 hour after intravenous dose of 100 microCi of the drug and 15 micro g of estradiol; type: ADME, organism-based; procedure, shortened: as §2
Rattus norvegicus [29] = test: Tested in vivo for the biodistribution in rat ovaries after 3 hours following an intravenous dose of 100 microCi of drug in 10%ethanol saline; type: ADME, organism-based, Female gonad; procedure, shortened: as §2
Rattus norvegicus [30] = test: Tested in vivo for the biodistribution in rat liver at 1 hour after intravenous dose of 100 microCi of drug in 10%ethanol saline; type: ADME, organism-based; procedure, shortened: as §2
[31] = target: T3, Alpha-fetoprotein (Rattus norvegicus) (UniProt P02773); test: Relative binding affinity for Alphafetoprotein
T3 sequence (whole entry): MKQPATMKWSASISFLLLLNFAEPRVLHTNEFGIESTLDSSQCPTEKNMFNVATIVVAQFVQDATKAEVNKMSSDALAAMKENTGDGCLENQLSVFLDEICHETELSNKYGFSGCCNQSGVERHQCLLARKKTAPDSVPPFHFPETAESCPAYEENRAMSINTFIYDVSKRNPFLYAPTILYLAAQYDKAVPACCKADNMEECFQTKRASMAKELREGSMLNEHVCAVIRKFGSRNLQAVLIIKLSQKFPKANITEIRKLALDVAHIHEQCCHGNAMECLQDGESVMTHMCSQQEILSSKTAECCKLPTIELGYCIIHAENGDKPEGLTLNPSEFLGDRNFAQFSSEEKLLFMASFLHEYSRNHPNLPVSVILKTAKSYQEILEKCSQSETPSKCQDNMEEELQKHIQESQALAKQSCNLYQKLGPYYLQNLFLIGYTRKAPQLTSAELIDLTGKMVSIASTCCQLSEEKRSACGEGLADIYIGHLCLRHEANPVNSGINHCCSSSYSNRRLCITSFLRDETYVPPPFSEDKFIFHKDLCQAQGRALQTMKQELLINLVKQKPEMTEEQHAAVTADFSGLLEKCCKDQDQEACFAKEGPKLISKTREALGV

Rattus norvegicus [32] = test: Tested in vivo for the biodistribution in rat bone at 1 hour after intravenous dose of 100 microCi of drug in 10%ethanol saline; type: ADME, organism-based, Bone element; procedure, shortened: as §1
Rattus norvegicus [33] = test: Tested in vivo for the biodistribution in rat uterus/blood at 1 hour after intravenous dose of 100 microCi of the drug and 15 ug of estradiol; type: ADME, organism-based; procedure, shortened: as §3
Rattus norvegicus [34] = test: Tested in vivo for the biodistribution in rat ovaries at 1 hour after intravenous dose of 100 microCi of the drug and 15 ug of estradiol; type: ADME, organism-based, Female gonad; procedure, shortened: as §2
Rattus norvegicus [35] = test: Tested in vivo for the biodistribution in blood of female rat after 3 hours following an intravenous dose of 100 microCi of drug in 10%ethanol saline; type: ADME, organism-based; procedure, shortened: as §1

Injected (Rattus norvegicus [1]): 0.906%
Injected (Rattus norvegicus [2]): 2.204%
Injected (Rattus norvegicus [3]): 2.424%
Injected (Rattus norvegicus [4]): 0.576%
Injected (Rattus norvegicus [5]): 24.42%
Injected (Rattus norvegicus [6]): 0.635%
Injected (Rattus norvegicus [7]): 0.122%
Injected (Rattus norvegicus [8]): 12.21%
Injected (Rattus norvegicus [9]): 0.337%
logP [10]: 3.3
Injected (Rattus norvegicus [11]): 0.133%
Injected (Rattus norvegicus [12]): 0.376%
Injected (Rattus norvegicus [13]): 0.22%
BSI [14]: 27
Injected (Rattus norvegicus [15]): 7.466%
relative binding affinity (RBA) [16]: 0.589
NSB [17]: 1.04
Injected (Rattus norvegicus [18]): 0.307%
Injected (Rattus norvegicus [19]): 0.449%
Injected (Rattus norvegicus [20]): 0.557%
Injected (Rattus norvegicus [21]): 4.31%
Injected (Rattus norvegicus [22]): 2.159%
Injected (Rattus norvegicus [23]): 2.412%
Injected (Rattus norvegicus [24]): 0.206%
Injected (Rattus norvegicus [25]): 32.37%
Injected (Rattus norvegicus [26]): 0.752%
Injected (Rattus norvegicus [27]): 16.87%
Injected (Rattus norvegicus [28]): 0.533%
Injected (Rattus norvegicus [29]): 1.274%
Injected (Rattus norvegicus [30]): 2.249%
relative binding affinity (RBA) [31]: 22
Injected (Rattus norvegicus [32]): 0.608%
Injected (Rattus norvegicus [33]): 0.92%
Injected (Rattus norvegicus [34]): 0.863%
Injected (Rattus norvegicus [35]): 0.358%
Compound: C#C[C@]1(O)[C@@H](F)C[C@H]2[C@@H]3CCc4cc(O)ccc4[C@H]3CC[C@@]21C
